m5-HT2A agonist = mouse HTR2A agonism via beta-arrestin recruitment. P35363. CHO-K1 mHTR2A beta-arrestin complementation, luminescence; percent of 30 µM serotonin response. activation, % at 7.6 µM. 360,000 tested, 0.66% active;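 active means activation above a run cutoff, the mean activation of all tested compounds plus 3 SD, cut at about 14% in these data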;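 further: 0% = plate median of compound wells and 100% = 30 µM serotonin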
Target sequence (P35363 whole entry, looked up): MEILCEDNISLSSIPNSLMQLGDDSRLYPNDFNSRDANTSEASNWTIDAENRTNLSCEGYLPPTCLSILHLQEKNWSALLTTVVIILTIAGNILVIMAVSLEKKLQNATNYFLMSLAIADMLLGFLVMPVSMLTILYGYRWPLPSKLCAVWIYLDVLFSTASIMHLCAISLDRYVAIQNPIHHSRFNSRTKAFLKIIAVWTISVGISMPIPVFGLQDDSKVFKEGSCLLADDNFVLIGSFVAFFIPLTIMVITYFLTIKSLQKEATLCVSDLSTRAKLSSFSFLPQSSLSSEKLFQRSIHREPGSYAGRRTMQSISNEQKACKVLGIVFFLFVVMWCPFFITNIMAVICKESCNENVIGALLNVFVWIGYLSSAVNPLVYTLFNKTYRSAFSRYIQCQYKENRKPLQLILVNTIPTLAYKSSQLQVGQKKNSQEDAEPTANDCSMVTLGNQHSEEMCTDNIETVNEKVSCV
AHR act = activates the human aryl hydrocarbon receptor. 320,000 tested, 2.5% active. P35869. activation, % at 5 µM. AHR-responsive luciferase reporter cells, luminescence; in the data active means activation above about 47%;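 further: 0% = vehicle wells and 100% = reference agonist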
MC4R antagonist = human MC4R antagonism in cAMP assay; P32245; MC4R-expressing cells, MTII-stimulated cAMP, LANCE TR-FRET; inhibition, % at 6.5 µM; 360,000 tested, 0.48% active; AID 540295;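 active means inhibition above its plate's cutoff, the mean of tested wells on that plate plus 3 SD, cut at about 29% in these data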;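 further: 0% = Melanotan II alone and 100% = Melanotan II plus saturating MCL0020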
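material = U2OS cells stably expressing human melanocortin 4 receptor (MC4R) | also added = Melanotan II challenge | dosing = single nominal compound dose of 6.5 µM | detection = TR-FRET with Eu-cAMP and labeled anti-cAMP, 671 nm | replication = singlicate | timing = compound 30 min, challenge 1 h, detection 1 h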
MC4R barr agon = human MC4R agonism via beta-arrestin | activation, % at 8.9 µM | 360,000 tested, 0.98% active | P32245 | AID 540308 | U2OS MC4R beta-arrestin complementation, luminescence; percent of melanotan II response, DMSO zero;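 active means activation above a per-plate cutoff, the mean activation of sample wells on that plate plus 3 SD, cut at about 8% in these data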
FXN GAA850 act = activators of GAA850 frataxin (FXN) promoter. HEK293 lucGAA850 FXN promoter luciferase reporter, 24 h; percent of 10 µM SAHA response. activation, % at 6 µM. 360,000 tested, 0.56% active;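 active means activation above the average of all compounds screened plus 3 SD, cutoff fixed separately per campaign, cut at about 7.5% in these data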;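 further: 0% = DMSO wells and 100% = 10 µM SAHA wells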
cAMP nonselect = U2OS forskolin cAMP inhibition counter-screen; shares compounds with MC4R antagonist; parental U2OS, LANCE TR-FRET; inhibition, % at 6.5 µM; 1,600 tested, 26% active; AID 602193;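 active means mean inhibition over triplicates above the low-control well mean plus 3 SD, set per campaign, cut at about 13% in these data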;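 further: signal is single emission at 671 nm which falls as cellular cAMP rises; 0% = forskolin-stimulated wells and 100% = buffer without forskolin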
MC4R cAMP antag = human MC4R cAMP antagonism confirmation | shares compounds with MC4R antagonist | MC4R-expressing cells, MTII-stimulated cAMP, TR-FRET | inhibition, % at 6.5 µM | 1,600 tested, 27% active | AID 602195; in the data active means inhibition above about 29%;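 further: 0% = agonist stimulated wells alone and 100% = agonist stimulated wells plus saturating reference antagonist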
* = called active by the depositor. Only some compounds are listed: those with a hit (about 4.7% of all), similar ones and a draw of the others.

N#CC1=C(N)Oc2cc(N)ccc2C1c1ccccc1Cl (stereo not given) was read as m5-HT2A agonist 3, MC4R antagonist -6, MC4R barr agon -1 and FXN GAA850 act 4.
`OC(c1ccccc1)(c1nc(-c2cc(F)cc(F)c2)cs1)C(F)(F)F` (stereo not given) gave m5-HT2A agonist -1, MC4R antagonist 10, MC4R barr agon 1 and FXN GAA850 act 0.
`COc1ccc(-c2nc3ccc(C)cn3c2CC2CCCCC2)cc1OC` gave m5-HT2A agonist -6.
Screening CCn1c(C(=O)O)c(CC(=O)Nc2ccc(Br)cc2C)c2ccccc21 returned m5-HT2A agonist 10, AHR act 4, MC4R antagonist 29*, MC4R barr agon 2, FXN GAA850 act 0, cAMP nonselect 2 and MC4R cAMP antag -7.
`O=C(CCN1Cc2ccccc2C1)c1ccc2c(c1)OCCO2` gave m5-HT2A agonist 8, AHR act 1, MC4R antagonist 34*, MC4R barr agon -3, FXN GAA850 act -2, cAMP nonselect 18* and MC4R cAMP antag 31*.
Screening COc1cc(-c2nnc(Sc3ccc(C(F)(F)F)cc3[N+](=O)[O-])o2)cc(OC)c1OC returned m5-HT2A agonist -5, AHR act 1, MC4R antagonist 29*, MC4R barr agon 0, FXN GAA850 act -1, cAMP nonselect 2 and MC4R cAMP antag 5.
For COc1ccc(-c2ccc(CCC(=O)O)n2CC(=O)Nc2ccccc2C)cc1 the results were m5-HT2A agonist -1, AHR act 4, MC4R antagonist 31*, MC4R barr agon -1, FXN GAA850 act 0, cAMP nonselect 3 and MC4R cAMP antag 1.
`O=c1[nH]c(=S)[nH]cc1Oc1ccc(Cl)cc1Cl` gave m5-HT2A agonist 2, MC4R antagonist 36*, MC4R barr agon 1, FXN GAA850 act 0, cAMP nonselect 3 and MC4R cAMP antag 2.
`C[C@@H]1CN([C@H](C)CO)C(=O)CCCn2nncc2CO[C@H]1CN(C)Cc1ccc(C(F)(F)F)cc1` gave m5-HT2A agonist -1, MC4R antagonist 31*, MC4R barr agon 1, FXN GAA850 act 0, cAMP nonselect -1 and MC4R cAMP antag -10.
For Cc1ccc(-c2nc3ccccc3c(=O)n2O)cc1 the results were m5-HT2A agonist -1, AHR act 9, MC4R antagonist -6, MC4R barr agon 0 and FXN GAA850 act 2.
Cc1cc(C(=O)CCl)c(C)n1CCc1ccc(F)cc1 was read as m5-HT2A agonist -4, AHR act -1, MC4R antagonist 31*, MC4R barr agon 8, FXN GAA850 act -5, cAMP nonselect 12 and MC4R cAMP antag 33*.
For CC1(C(=O)N2CCC(CO)(Cc3cccc(C(F)(F)F)c3)CC2)CC1 the results were m5-HT2A agonist 7, AHR act 1, MC4R antagonist 30*, MC4R barr agon 2, FXN GAA850 act 0, cAMP nonselect -2 and MC4R cAMP antag -18.
`C=CCOc1ccc(CN(C)C(=O)CNC(=O)c2ccc(-c3ccccc3)cc2)cc1` gave m5-HT2A agonist -4, AHR act 2, MC4R antagonist 3, MC4R barr agon 2 and FXN GAA850 act 2.
Screening Cc1cc(C)nc(SCc2nnc(SCC(=O)O)n2-c2ccccc2)n1 returned m5-HT2A agonist -3, AHR act 7, MC4R antagonist 31*, MC4R barr agon 1, FXN GAA850 act 1, cAMP nonselect -2 and MC4R cAMP antag 1.
For COc1ccc(Cl)cc1C(=O)O/N=C(\N)c1ccccn1 the results were m5-HT2A agonist 3, AHR act 17, MC4R antagonist 0, MC4R barr agon -1 and FXN GAA850 act 5.
`O=C(O)c1ccc(CN2C[C@@H](CO)O[C@@H](n3cnc4c(NCc5ccco5)ncnc43)C2)cc1` gave m5-HT2A agonist 7, MC4R antagonist -2, MC4R barr agon -1 and FXN GAA850 act -1.
COc1cccc(Cn2cnc(-c3ccccc3OC)c2C2CC2)c1 was read as m5-HT2A agonist 0.
For CCC(C(=O)OC)n1cnc2scc(-c3ccc(C)c(C)c3)c2c1=O (stereo not given) the results were m5-HT2A agonist -6, AHR act 0, MC4R antagonist 26, MC4R barr agon 1 and FXN GAA850 act -1.
CC(C)C[C@H](N)c1nnc(S(=O)(=O)Cc2ccc(F)cc2)o1 was read as m5-HT2A agonist -4, AHR act -2, MC4R antagonist 43*, MC4R barr agon -4, FXN GAA850 act 2, cAMP nonselect 23* and MC4R cAMP antag 36*.
`C=CCn1c(=NC(=O)C2CCCCC2)sc2cc(NC(C)=O)ccc21` gave m5-HT2A agonist -2, AHR act 1, MC4R antagonist 9, MC4R barr agon 0 and FXN GAA850 act 1.
For COC(=O)COc1ccc(S(=O)(=O)N2CCN(c3ccccc3)CC2)cc1 the results were m5-HT2A agonist 0, AHR act 1, MC4R antagonist 50*, MC4R barr agon -2, FXN GAA850 act -1, cAMP nonselect 14* and MC4R cAMP antag 28.
Screening Cc1c(NC(=O)c2cccc(NC(=O)Cc3ccc(F)cc3)c2)c(=O)n(-c2ccccc2)n1C returned m5-HT2A agonist -1, AHR act 1, MC4R antagonist -1, MC4R barr agon -2 and FXN GAA850 act -1.
`Cc1ccc(S(=O)(=O)N(C)C)cc1NC(=O)Cn1c(CN2CCOCC2)nc2ccccc2c1=O` gave m5-HT2A agonist -3, AHR act 1, MC4R antagonist 36*, MC4R barr agon -3, FXN GAA850 act 0, cAMP nonselect 0 and MC4R cAMP antag 6.
Screening Cc1ccccc1CS(=O)(=O)c1ncc(Cl)c(C(=O)Nc2ccc(F)cc2)n1 returned m5-HT2A agonist -9, AHR act 18, MC4R antagonist 42*, MC4R barr agon -3, FXN GAA850 act -6, cAMP nonselect 29* and MC4R cAMP antag 26.
Screening O=C(COC(=O)c1cccnc1Cl)Nc1ccc(N2CCOCC2)cc1 returned m5-HT2A agonist 7, MC4R antagonist 8, MC4R barr agon -2 and FXN GAA850 act 1.
CC(C)c1ccc(Nc2nnc(SC3CCOC3=O)s2)cc1 (stereo not given) was read as m5-HT2A agonist 4, AHR act -1, MC4R antagonist 31*, MC4R barr agon -3, FXN GAA850 act 0, cAMP nonselect 41* and MC4R cAMP antag 33*.
O=C(COC(=O)[C@H](Cc1ccccc1)NC(=O)c1cccs1)Nc1c(Cl)cccc1Cl was read as m5-HT2A agonist 0, AHR act -3, MC4R antagonist 31*, MC4R barr agon -1, FXN GAA850 act 2, cAMP nonselect 14* and MC4R cAMP antag 35*.
